A short description of data set [1]: Initial rates of formation of metabolic intermediate Cytochrome P-450 at compound concentration of 30 uM. Format: ADME. The procedure, abridged: (§1)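 Rabbit liver microsomes at 2 mg protein/mL with 0.1 mM EDTA, 37 °C, substrate 30 μM. Complex formation started with 0.4 mM NADPH and followed by dual-wavelength absorbance, 457 vs 500 nm. Initial rate is the initial slope, ΔA×10^4 per nmol P-450 per min. Extent is the plateau absorbance. Lag is the time from NADPH addition to first 457-nm chromophore. Triplicate or single runs.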

The nature of data set [2]: Initial rates of formation of metabolic intermediate Cytochrome P-450 with compound concentration of 300 uM. It counts as ADME. In outline:
(§2)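 Cross-inhibition in NADPH-supplemented rabbit liver microsomes at 37 °C. Preincubation with amine at 30, 150 or 300 μM while 457-nm complex formation was monitored. Once it plateaued (6–8 min), racemic hydroxylamine was added at 300 μM. Initial rate and plateau extent were read from ΔA457–500 nm vs time, per nmol P-450.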

In data set [3] the target is T1, Cytochrome P450 2C19 (Homo sapiens, UniProt P33261). The data set can be described thus: Inhibitory effect in formation of metabolic intermediate complex between Cytochrome P450 and racemic compound 2 initially, on pre-incubation with compound at 150 uM. The following applies: rabbit. Format: ADME, Oryctolagus cuniculus.
T1 sequence (P33261 whole entry): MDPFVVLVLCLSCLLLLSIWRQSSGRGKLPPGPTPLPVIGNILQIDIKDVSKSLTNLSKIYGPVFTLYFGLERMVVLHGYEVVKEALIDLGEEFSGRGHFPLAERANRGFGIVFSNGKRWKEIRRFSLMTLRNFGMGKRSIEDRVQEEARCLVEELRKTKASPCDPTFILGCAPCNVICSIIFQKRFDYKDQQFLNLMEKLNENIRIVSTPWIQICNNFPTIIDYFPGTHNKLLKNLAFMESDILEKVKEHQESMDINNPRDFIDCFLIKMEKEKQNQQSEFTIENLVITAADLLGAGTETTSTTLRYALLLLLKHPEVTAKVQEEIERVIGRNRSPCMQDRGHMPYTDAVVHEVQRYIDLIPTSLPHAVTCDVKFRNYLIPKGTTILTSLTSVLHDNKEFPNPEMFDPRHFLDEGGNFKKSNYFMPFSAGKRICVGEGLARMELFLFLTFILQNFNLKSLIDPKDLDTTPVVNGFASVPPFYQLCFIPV
Data set [4] addresses T1, Cytochrome P450 2C19. The data set can be described thus: Inhibitory effect in formation of metabolic intermediate complex between Cytochrome P450 and racemic compound 2 initially, on pre-incubation with compound at 30 uM. Format: ADME, Oryctolagus cuniculus. The following applies: rabbit.
The nature of data set [5]: Initial rates of formation of metabolic intermediate Cytochrome P-450 with compound concentration of 30 uM. It counts as ADME. The procedure, abridged: as §2
The nature of data set [6]: Initial rates of formation of metabolic intermediate Cytochrome P-450 with compound concentration of 150 uM. It counts as ADME. The procedure, abridged:
as §2

In data set [7] the target is T1, Cytochrome P450 2C19. The data set can be described thus: Inhibitory effect in formation of metabolic intermediate complex between Cytochrome P450 and racemic compound 2 at extent, on pre-incubation with Racemic 2 (300 uM) at 150 uM. Format: ADME, Oryctolagus cuniculus. The following applies: rabbit.
Data set [8] has as its target T1, Cytochrome P450 2C19. The data set can be described thus: Inhibitory effect in formation of metabolic intermediate complex between Cytochrome P450 and racemic compound 2 at extent, on pre-incubation with compound at 30 uM. It counts as ADME, Oryctolagus cuniculus. The following applies: rabbit.
The target of data set [9] is T1, Cytochrome P450 2C19. The data set can be described thus: Apparent binding affinity constant of compound (10.8-60.0) for Cytochrome P450. It counts as ADME, Oryctolagus cuniculus. The following applies: read-out: Ks.
Data set [10] has as its target T1, Cytochrome P450 2C19. The data set can be described thus: Inhibitory effect in formation of metabolic intermediate complex between Cytochrome P450 and racemic compound 2 at extent, on preincubation with compound at 150 uM. Format: ADME, Oryctolagus cuniculus. The following applies: rabbit.
Data set [11] has as its target T1, Cytochrome P450 2C19. The data set can be described thus: Inhibitory effect in formation of metabolic intermediate complex between Cytochrome P450 and racemic 2 initially, on pre-incubation with Racemic compound 2 (300 uM) at 300 uM. Format: ADME, Oryctolagus cuniculus. The following applies: rabbit.
Data set [12] in a line: Initial rates of formation of metabolic intermediate Cytochrome P-450 at compound concentration of 3.75-120 uM. It counts as ADME. In outline: (§3)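 Rabbit liver microsomes at 2 mg protein/mL with 0.1 mM EDTA, 37 °C, NADPH-dependent. Substrate tested at several concentrations. ΔA457–500 nm followed against time. Rate is the initial slope per nmol P-450 per min; extent is the plateau absorbance. Runs disturbed by a transient 450-nm species were discarded.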

For data set [13], the target named is T1, Cytochrome P450 2C19. The data set can be described thus: Inhibitory effect in formation of metabolic intermediate complex between Cytochrome P450 and racemic compound 2 initially, on pre-incubation with compound at 300 uM. It counts as ADME, Oryctolagus cuniculus. The following applies: rabbit.
Data set [14] is described as follows: Extent rates of formation of metabolic intermediate Cytochrome P-450 at compound concentration of 30 uM. Format: ADME. The procedure, abridged: as §1
The nature of data set [15]: Extent rates of formation of metabolic intermediate Cytochrome P-450 at compound concentration of 3.75-120 uM. Format: ADME. The procedure, abridged: as §3
Data set [16] addresses T1, Cytochrome P450 2C19. The data set can be described thus: Inhibitory effect in formation of metabolic intermediate complex between Cytochrome P450 and racemic 2 at extent, on preincubation with Racemic compound 2 (300 uM) at 30 uM. It counts as ADME, Oryctolagus cuniculus. The following applies: rabbit. In outline:
as §2

For data set [17], the target named is T1, Cytochrome P450 2C19. The data set can be described thus: Inhibitory effect in formation of metabolic intermediate complex between Cytochrome P450 and racemic compound 2 at extent, on pre-incubation with compound at 300 uM. Format: ADME, Oryctolagus cuniculus. The following applies: rabbit.
Data set [18] has as its target T1, Cytochrome P450 2C19. The data set can be described thus: Inhibitory effect in formation of metabolic intermediate complex between Cytochrome P450 and racemic compound 2 initially, on preincubation with Racemic compound 2 (300 uM) at 150 uM. It counts as ADME, Oryctolagus cuniculus. The following applies: rabbit. In outline: as §2
The target in data set [19] is T1, Cytochrome P450 2C19. The data set can be described thus: Inhibitory effect in formation of metabolic intermediate complex between Cytochrome P450 and racemic compound 2 at extent, on pre-incubation with Racemic 2 (300 uM) at 300 uM. The following applies: rabbit. It counts as ADME, Oryctolagus cuniculus.
The nature of data set [20]: Lag time between the addition of compound (30 uM) and the first appearance of chromophore. It counts as ADME. In outline:
as §1

Data set [21] in a line: Initial rates of formation of metabolic intermediate Cytochrome P-450 at compound concentration of 15-180 uM. It counts as ADME. In outline: as §3
Data set [22] is described as follows: Extent rates of formation of metabolic intermediate Cytochrome P-450 at compound concentration of 15-180 uM. Format: ADME. The procedure, abridged:
as §3

The target in data set [23] is T1, Cytochrome P450 2C19. The data set can be described thus: Apparent binding affinity of compound (15.0-45.0 uM) in Cytochrome P450 binding. Format: ADME, Oryctolagus cuniculus. The following applies: read-out: Ks.

Turning to `COc1cc(C[C@@H](C)N)c(OC)cc1C`, the Rate is 17.1 in [1]; 5.5 in data set [2]; 6.1 in [3]; 5.2 in data set [4]; 5.2 in data set [5]; 6.1 in data set [6]. For the same molecule, the Rate in [11] is recorded as 160; in data set [12], 17.5; in data set [13], 5.8; in [18], 183. The Extent in data set [7] turned out to be 116; in [8], 21; in [10] it was 25; in [14] it was 78; in data set [15], 23; in [16] it was 131. Also, the Extent in data set [17] worked out at 23; in data set [19], 105. In [9], the Kd is 18 µM. In data set [20], this molecule gave a Lag time of 14 s.

With `COc1cc(C[C@H](C)NO)c(OC)cc1C`, the Rate turned out to be 211 in data set [1], 66 in data set [21], 34 in data set [22] and 161 in data set [14]. For the same molecule, the Kd in data set [23] was 68 µM. This molecule gave a Lag time in data set [20] of 0 s.

These data come from ChEMBL document CHEMBL1121797, “Studies on chiral interactions of 1-(2,5-dimethoxy-4-methylphenyl)-2-aminopropane and the corresponding N-hydroxy metabolites with cytochrome P-450” (J Med Chem, 1981).
